Screens: PubChem, several laboratories
Arrestin-AP2 inh = inhibitors of beta-arrestin/AP2 binding, primary screen, biochemical, GPCR trafficking, flow cytometry; beta-arrestin 1 C-terminal peptide binding to AP2 beta2-adaptin appendage (human); FITC-arrestin peptide / GST-AP2 beads; AP2 beta2 appendage carries R879A mutation; inhibition, % at 10 µM; 340,000 tested, 0.31% active;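 active = inhibition above a set limit, near 3 SD of compounds lacking own fluorescence, cut at about 54% in these data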;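 also: plate controls were DMSO wells for no effect and 5 µM unlabelled arrestin peptide for full effect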
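System: GST-AP2 R879A glutathione beads; medium: PBS, Tween 20 0.05%, BSA 0.1%; reagent: fluorescein-tagged arrestin peptide at 50 nM final; schedule: pre-incubation 12 min, peptide binding 1 h, room temperature; detection: flow cytometry, FL1 (488/535 nm); read-out: inhibition as reduced fluorescein signal on beads, percent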
Granule exo inh = LAMP-1 surface exposure blockers, TALL-104 cells – cell-based, flow cytometry, MLPCN library, primary screen; TALL-104 LAMP-1 surface exposure; cells stimulated with thapsigargin and PMA; inhibition, % at 10 µM; 360,000 tested, 0.66% active; AID 651702, 2012;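 active = inhibition above about 55%, limit read from the data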
ABCB6 inh MLPCN = ABCB6 transporter inhibitors, primary screen, K562-ABCB6 cells, flow cytometry, MLPCN library; 360,000 tested, 0.19% active; AID 602162, 2011; ATP-binding cassette sub-family B member 6 (Homo sapiens), Q9NP58; K562-ABCB6 porphyrin accumulation, 1 h; hits give low values; fluorescence ratio to DMSO, % at 10 µM;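 active = fluorescence ratio to DMSO below 75%, the collection mean minus 3 SD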;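 also: signal is porphyrin accumulated inside mitochondria; 100% equals median channel fluorescence of DMSO control wells; lower ratio means ABCB6 inhibition with less porphyrin fluorescence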
Myeloid diff 2 = induction of myeloid progenitor differentiation, primary screen, cell-based, flow cytometry, MLPCN library; 360,000 tested, 1% active; ER-HoxA9 myeloid progenitors, lysozyme-GFP differentiation; calls only at 10 µM;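 active = normalized GFP-positive differentiation at or above the plate's own cutoff, the solvent-only control mean plus 3 SD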;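 also: cells exposed to compound for four days before flow analysis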
CendR NRP1 mod = modulators of CendR peptide binding to NRP-1, primary screen, biochemical, fluorescence polarization, uHTS; FAM-RPARPAR peptide binding to NRP-1; inhibition, % at 25 µM; 360,000 tested, 0.85% active; AID 602438, 2012;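 active = inhibition or corrected inhibition above about 18%, plus a signal ratio from 0.5 to 1.5, limit read from the data, passing the limit was not always enough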
ATG4B inh = ATG4B protease inhibitors, primary screen, biochemical, fluorescence, uHTS. Cysteine protease ATG4B (Homo sapiens), Q9Y4P1. ATG4B cleavage of LC3-PLA2, NBD-HPC fluorescence, 1 h. inhibition, % at 8.33 µM. 340,000 tested, 0.51% active; in the data active = inhibition above about 40%
ABCB6 inh CP1 = ABCB6 transporter inhibitors, confirmation, K562-ABCB6 cells, flow cytometry, cherry pick 1; shares compounds with ABCB6 inh MLPCN; 700 tested, under 10 active; K562-ABCB6 porphyrin accumulation, 1 h; hits give low values; ratio response (% of DMSO), % at 10 µM;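 active = repeat-averaged ratio response below 75% of DMSO, the collection mean minus 3 SD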;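 also: median porphyrin fluorescence at 575 nm with 488 nm excitation from mitochondria; lower ratio means less porphyrin signal so ABCB6 inhibition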
* marks the source's active call; other numbers are inactive results; i = inactive; / = not tested or not shown. Hits are enriched below; roughly 3.3% of the tested compounds scored in any of these assays.

SMILES	Arrestin-AP2 inh	Granule exo inh	ABCB6 inh MLPCN	Myeloid diff 2	CendR NRP1 mod	ATG4B inh	ABCB6 inh CP1
CC1(C)CC(=O)c2cc(C(=O)NC3CCSC3=O)c(=O)n(-c3ccc(Cl)cc3)c2C1 (centres undefined)	21	-12	63*	i	-8	18	101
O=c1cc(CSc2nnnn2-c2ccccc2)nc2nc[nH]n12	-5	0	64*	i	-4	-13	98
C[C@@H](c1ccccc1)N1C[C@@H](COCc2ccccc2)Oc2cc(N3CC[C@@H](O)C3)ccc2S1(=O)=O	/	-1	95	i	7	/	/
O=C(COc1cccc(C(F)(F)F)c1)Nc1ccc(S(=O)(=O)N2CCCC2)cc1	1	9	60*	i	-2	-17	102
Clc1ccccc1-c1nnc2sc(C3COc4ccccc4O3)nn12 (centres undefined)	12	4	44*	i	-10	18	100
CC1(C(=O)O)CCCN1C(=O)c1cccc(OC(F)(F)F)c1 (centres undefined)	/	-6	102	i	5	/	/
CCCCOC(=O)Nc1cccc(C(=O)OCC)c1	8	1	88	i	5	11	/
Cc1ccc(N(CCC#N)C(=O)COC(=O)C2=COCCO2)cc1	2	4	97	i	-10	-9	/
O=C(Cc1cccc(NC(=O)C2CCCN(C(=O)C3CCC3)C2)c1)Nc1cccc(C(=O)N2CCCC2)c1 (centres undefined)	5	-4	98	i	-2	0	/
O=C(CNC(=O)Cc1ccccc1)NCC(=O)OCC(=O)c1cccc2ccccc12	-1	0	97	i	-17	-13	/
CC12CCC(C(=O)N(CCCCN3CCN(c4ccccn4)CC3)C1=O)C2(C)C (centres undefined)	-13	2	58*	i	3	0	99
O=C(O)C(Cc1ccccc1)NS(=O)(=O)c1ccc2c(c1)OCCO2 (centres undefined)	3	-1	68*	i	8	-2	96
O=C(c1ccc2ccccc2c1)C1CCCN(S(=O)(=O)c2cccnc2)C1 (centres undefined)	15	0	89	i	12	7	/
Cc1ccccc1OCCNC(=O)CSc1ccc(C(F)(F)F)cc1[N+](=O)[O-]	-3	-5	70*	i	-2	3	99
O=C(CCc1ccc(S(=O)(=O)N2CCOCC2)cc1)Oc1ccccc1	37	0	62*	i	7	-12	98
CC(=O)Nc1ccc(NC(=O)CCS(=O)(=O)c2ccc3c(c2)oc(=O)n3C)cc1	-6	-2	99	i	5	-2	/
COC(=O)[C@@H](NC(=O)Nc1ccc(S(N)(=O)=O)cc1)C(C)C	9	-2	71*	i	9	5	103
O=C(NCC(c1ccco1)N1CCc2ccccc2C1)C(=O)Nc1ccccc1F (centres undefined)	-6	1	94	i	-8	29	/
O=C(CCNS(=O)(=O)c1ccc(Br)cc1)NCc1ccc2c(c1)OCO2	2	0	62*	i	11	-10	98
COc1ccc(OC)c(S(=O)(=O)N/N=C\c2cn(CC(N)=O)c3ccccc23)c1	-2	-2	101	i	3	8	/
COc1ccc([N+](=O)[O-])cc1NC(=O)CCC(=O)c1cccs1	20	0	97	i	2	-1	/
Nc1ccn(C2OC(COC(=O)C34CC5CC(CC(C5)C3)C4)C(O)C2O)c(=O)n1 (centres undefined)	41	-7	96	/	6	3	/
Cc1ccsc1C(=O)OCC(=O)N(C)C1CCCCC1	-1	2	96	i	-3	4	/
